The source made the active and inactive calls. The rule behind the calls is not given here.
Assays:
Type in all cases: functional
Homo sapiens [1] = species: Homo sapiens; test: Immunosuppressive activity against human peripheral mononuclear cells assessed as inhibition of LPS-stimulated IFN-gamma production at 10 ug/mL
Outline: (§1)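 Whole blood from healthy human volunteers was used as the cell source for the immunosuppression screen. Other details follow a previously published method.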

Homo sapiens [2] = species: Homo sapiens; test: Immunosuppressive activity against human peripheral mononuclear cells assessed as inhibition of LPS-stimulated IL2 production at 10 ug/mL; outline: as §1
Homo sapiens [3] = species: Homo sapiens; test: Immunosuppressive activity against human peripheral mononuclear cells assessed as inhibition of LPS-stimulated IL4 production at 10 ug/mL; outline: as §1
[4] = Immunosuppressive activity against human peripheral mononuclear cells assessed as inhibition of LPS-stimulated IL2 production at 3 ug/mL; outline: as §1
[5] = Immunosuppressive activity against human peripheral mononuclear cells assessed as inhibition of LPS-stimulated IFN-gamma production at 3 ug/mL; outline: as §1
[6] = Immunosuppressive activity against human peripheral mononuclear cells assessed as inhibition of LPS-stimulated IL4 production at 3 ug/mL; outline: as §1
[7] = Immunosuppressive activity against human peripheral mononuclear cells assessed as inhibition of LPS-stimulated IL2 production at 0.3 ug/mL; outline: as §1
[8] = Immunosuppressive activity against human peripheral mononuclear cells assessed as inhibition of LPS-stimulated IL4 production at 0.3 ug/mL; outline: as §1
[9] = Immunosuppressive activity against human peripheral mononuclear cells assessed as inhibition of LPS-stimulated IFN-gamma production at 0.3 ug/mL; outline: as §1

Row | Compound | Activity (Homo sapiens [1]) | Activity (Homo sapiens [2]) | Activity (Homo sapiens [3]) | other results
1 | C/C(=C\Cc1cc(C(=O)O)ccc1O)CCC(O)[C@]1(C)CC[C@H](C(C)(C)O)O1 (stereo not given in full) | inactive | inactive | inactive | –
2 | CC(C)=CCCC(C)(O)C(O)CC/C(C)=C/Cc1cc(C(=O)O)ccc1O (stereo not given) | inactive | inactive | inactive | –
3 | C/C(=C\Cc1cc(C(=O)O)ccc1O)CC/C=C(\C)CCC(O)C(C)(C)O (racemic) | inactive | inactive | inactive | –
4 | CC(C)=CCC/C(C)=C/CC[C@@]1(C)Oc2ccc(C(=O)O)cc2C[C@H]1O (racemic) [KUHISTANOL D] | – | – | – | inhibition at 3 µg/mL [4]: 77.3%; inhibition at 3 µg/mL [5]: 61.8%; inhibition at 3 µg/mL [6]: 70.3%
5 | C[C@]12C=CC(=O)C=C1CC[C@@H]1[C@@H]2[C@@H](O)C[C@@]2(C)[C@H]1CC[C@]2(O)C(=O)CO [PREDNISOLONE] | – | – | – | inhibition at 0.3 µg/mL [7]: 65.6%; inhibition at 0.3 µg/mL [8]: 55.3%; inhibition at 0.3 µg/mL [9]: 60.2%

Source: ChEMBL document CHEMBL1155695, “Prenylated benzoic acid derivatives from Ferula kuhistanica” (2000)
